Reference: publication PMC9082783 (RSC Advances, 2018)
Entries after “also recorded” stand apart in the source; their conditions may differ. Like-named read-outs stand apart in the source and are kept apart here.

Assays:
Jack bean urease [1] = target: T1, Jack bean urease (Canavalia ensiformis, UniProt P07374); experiment: In vitro urease inhibitory activity; format: biochemical
Hemolytic activity = format: cell-based; settings: bovine, erythrocyte (RBC) suspension, pH 7.4
Outline: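 Bovine blood collected in EDTA, diluted in 0.9% NaCl and centrifuged at 1000 × g for 10 min. Erythrocytes were resuspended in PBS pH 7.4. Test compound solution (10 mg/mL stock) was mixed with the RBC suspension and incubated 30 min at room temperature. PBS served as negative control, Triton X-100 as positive control. Triplicate runs; mean ± SEM; % hemolysis calculated by formula.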

Jack bean urease [2] = target: T1, Jack bean urease; experiment: Kinetic analysis of urease inhibition; format: biochemical
Outline: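 Jack bean urease (5 U/mL enzyme solution) in potassium phosphate buffer (10 mM K2HPO4, 1 mM EDTA, 10 mM LiCl, pH 8.2) at 37 °C. Ammonia read by indophenol method at 625 nm. Initial velocities taken from per-minute readings up to 10 min. Mode from Lineweaver–Burk plots; Ki from secondary plot with linear least-squares fit.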

T1 sequence (P07374 whole entry, looked up): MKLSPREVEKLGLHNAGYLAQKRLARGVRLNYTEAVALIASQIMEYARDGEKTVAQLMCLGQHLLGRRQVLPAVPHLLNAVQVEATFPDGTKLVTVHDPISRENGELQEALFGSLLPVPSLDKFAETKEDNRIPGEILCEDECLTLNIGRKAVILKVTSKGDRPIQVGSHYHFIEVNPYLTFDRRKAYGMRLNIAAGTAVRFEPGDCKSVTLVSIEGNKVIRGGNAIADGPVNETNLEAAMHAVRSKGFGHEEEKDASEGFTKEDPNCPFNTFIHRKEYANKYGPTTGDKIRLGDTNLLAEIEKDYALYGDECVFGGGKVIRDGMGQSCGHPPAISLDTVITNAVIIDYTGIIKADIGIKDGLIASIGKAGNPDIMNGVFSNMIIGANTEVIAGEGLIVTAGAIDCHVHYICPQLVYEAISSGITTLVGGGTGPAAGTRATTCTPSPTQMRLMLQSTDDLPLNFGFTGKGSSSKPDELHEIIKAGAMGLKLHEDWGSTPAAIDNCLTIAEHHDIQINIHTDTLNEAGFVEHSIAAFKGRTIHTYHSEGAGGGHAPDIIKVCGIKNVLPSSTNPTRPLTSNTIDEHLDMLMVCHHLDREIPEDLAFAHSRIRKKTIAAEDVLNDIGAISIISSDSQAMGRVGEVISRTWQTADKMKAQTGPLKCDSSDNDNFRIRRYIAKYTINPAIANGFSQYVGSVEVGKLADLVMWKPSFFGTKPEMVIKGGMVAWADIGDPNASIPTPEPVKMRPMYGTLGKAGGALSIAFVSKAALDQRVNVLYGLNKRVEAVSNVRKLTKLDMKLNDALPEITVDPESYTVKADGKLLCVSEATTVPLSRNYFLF

SMILES	IC50 (Jack bean urease [1])	hemolysis at 30 min (Hemolytic activity)	other results
CCOc1ccc(NC(=O)CCCSc2nnc(CCCc3c[nH]c4ccccc34)o2)cc1 [Compound 8a]	52.3 ± 4.4 nM	3.16 ± 0.05%	
CCc1ccccc1NC(=O)CCCSc1nnc(CCCc2c[nH]c3ccccc23)o1 [Compound 8b]	54.2 ± 21.1 nM	2.41 ± 0.03%	
CCc1ccc(NC(=O)CCCSc2nnc(CCCc3c[nH]c4ccccc34)o2)cc1 [Compound 8c]	17.5 ± 6.5 nM	0.62 ± 0.02%	Ki (Jack bean urease [2]): 3 nM; Vmax (ΔA/Min) (Jack bean urease [2]; 8c concentration 0.017 μM): 6.119 × 10^−5 ΔA/Min; Vmax (ΔA/Min) (Jack bean urease [2]; 8c concentration 0.034 μM): 4.599 × 10^−5 ΔA/Min; Inhibition type (Jack bean urease [2]; Lineweaver-Burk plot): non-competitively; also recorded: Non-competitive
Cc1ccccc1NC(=O)CCCSc1nnc(CCCc2c[nH]c3ccccc23)o1 [Compound 8d]	71.7 ± 15.2 nM	5.18 ± 0.03%	
Cc1cccc(NC(=O)CCCSc2nnc(CCCc3c[nH]c4ccccc34)o2)c1 [Compound 8e]	32.3 ± 11.9 nM	5.92 ± 0.02%	
Cc1ccc(NC(=O)CCCSc2nnc(CCCc3c[nH]c4ccccc34)o2)cc1 [Compound 8f]	102 ± 29.9 nM	3.51 ± 0.04%	
Cc1ccc(NC(=O)CCCSc2nnc(CCCc3c[nH]c4ccccc34)o2)c(C)c1 [Compound 8g, N-(2,4-dimethylphenyl)-4-({5-[3-(1H-indol-3-yl)propyl]-1,3,4-oxadiazol-2-yl}sulfanyl)butanamide]	200 ± 12.2 nM	1.41 ± 0.01%	
Cc1cccc(C)c1NC(=O)CCCSc1nnc(CCCc2c[nH]c3ccccc23)o1 [Compound 8h]	25.1 ± 8.3 nM	2.63 ± 0.02%	
Cc1cc(C)cc(NC(=O)CCCSc2nnc(CCCc3c[nH]c4ccccc34)o2)c1 [Compound 8i]	124 ± 31.8 nM	7.32 ± 0.03%	
CCc1cccc(C)c1NC(=O)CCCSc1nnc(CCCc2c[nH]c3ccccc23)o1 [Compound 8j]	37.5 ± 5.8 nM	9.63 ± 0.05%	
NC(N)=S [Thiourea, reference compound]			IC50 (Jack bean urease [1]; read-out: Urease activity IC50 ± SEM, Jack bean urease 5 U/mL, 100 mM urea, pH 8.2, 30 min at 37 °C, triplicate): 4750 ± 54.6 nM
CC(C)(C)CC(C)(C)c1ccc(OCCO)cc1 [Triton X, reference compound]		89.11 ± 0.01%	
